How the values were obtained:
[1] = Cytotoxicity against mouse SMA cells assessed as growth inhibition at 25 uM after 72 hrs by MTT assay relative to control; format: functional; conditions: read-out: GI
How it was run: (§1)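 Cells in logarithmic growth kept in DMEM with 10% FBS, 10 mM sodium bicarbonate, penicillin 100 IU/mL, glutamine 4 mM, at 37 °C under 5% CO2. Plated in duplicate at 2500–4000 cells/well. Compound (30 mM DMSO stock) added 24 h after plating. MTT read at 540 nm after 72 h exposure.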

[2] = Cytotoxicity against human H460 cells assessed as growth inhibition at 25 uM after 72 hrs by MTT assay relative to control; format: functional; conditions: NCI-H460, 72 h, read-out: GI; how it was run: as §1
SW480 = test: Cytotoxicity against human SW480 cells assessed as growth inhibition at 25 uM after 72 hrs by MTT assay relative to control; format: functional; conditions: SW480, 72 h, read-out: GI; how it was run: as §1
[3] = Cytotoxicity against human SJ-G2 cells assessed as growth inhibition at 25 uM after 72 hrs by MTT assay relative to control; format: functional; conditions: SJ-G2, 72 h, read-out: GI; how it was run: as §1
[4] = Cytotoxicity against human BE(2)-C cells assessed as growth inhibition at 25 uM after 72 hrs by MTT assay relative to control; format: functional; conditions: read-out: GI; how it was run: as §1
HT-29 = test: Cytotoxicity against human HT-29 cells assessed as growth inhibition at 25 uM after 72 hrs by MTT assay relative to control; format: functional; conditions: HT-29, 72 h, read-out: GI; how it was run: as §1
DU-145 = test: Cytotoxicity against human DU145 cells assessed as growth inhibition at 25 uM after 72 hrs by MTT assay relative to control; format: functional; conditions: DU-145, 72 h, read-out: GI; how it was run: as §1
A-431 = test: Cytotoxicity against human A431 cells assessed as growth inhibition at 25 uM after 72 hrs by MTT assay relative to control; format: functional; conditions: A-431, 72 h, read-out: GI; how it was run: as §1
MCF7 = test: Cytotoxicity against human MCF7 cells assessed as growth inhibition at 25 uM after 72 hrs by MTT assay relative to control; format: functional; conditions: MCF7, 72 h, read-out: GI; how it was run: as §1
A2780 = test: Cytotoxicity against human A2780 cells assessed as growth inhibition at 25 uM after 72 hrs by MTT assay relative to control; format: functional; conditions: A2780, 72 h, read-out: GI; how it was run: as §1
[5] = Cytotoxicity against human U87 cells assessed as growth inhibition at 25 uM after 72 hrs by MTT assay relative to control; format: functional, U-87MG ATCC; conditions: U-87 MG, read-out: GI; how it was run: as §1
[6] = Cytotoxicity against human MIA cells assessed as growth inhibition at 25 uM after 72 hrs by MTT assay relative to control; format: functional; conditions: read-out: GI; how it was run: as §1

Structure (SMILES) | inhibition of growth at 25 µM [1] [%] | inhibition of growth at 25 µM [2] [%] | inhibition of growth at 25 µM (SW480) [%] | inhibition of growth at 25 µM [3] [%] | inhibition of growth at 25 µM [4] [%] | inhibition of growth at 25 µM (HT-29) [%] | inhibition of growth at 25 µM (DU-145) [%] | inhibition of growth at 25 µM (A-431) [%] | inhibition of growth at 25 µM (MCF7) [%] | inhibition of growth at 25 µM (A2780) [%] | inhibition of growth at 25 µM [5] [%] | inhibition of growth at 25 µM [6] [%]
O=C(NCCc1ccccc1)c1ccc[nH]1 | 7 | 5 | 9 | 2 | < 0 | 9 | 5 | 5 | 7 | 6 | 9 | < 0
O=C(NCCCc1ccccc1)c1ccc[nH]1 | 8 | 13 | 7 | 0 | < 0 | 16 | < 0 | 1 | 21 | 10 | 11 | 10
O=C(NCCc1ccc(O)cc1)c1ccc[nH]1 | < 1 | 2 | 5 | 11 | < 0 | 3 | < 0 | < 0 | 8 | 18 | 2 | 6
O=C(NCCCCc1ccccc1)c1cc(Br)c(Br)[nH]1 | 40 | 17 | < 0 | 14 | < 0 | 41 | 19 | 24 | 70 | 56 | < 0 | 34
O=C(NCCc1ccc2ccccc2c1)c1cc(Br)c(Br)[nH]1 | 17 | 12 | < 0 | 10 | < 0 | 28 | 14 | 15 | 53 | 52 | < 0 | 21
Cc1nccn1CCCNC(=O)c1cc(Br)c(Br)[nH]1 | 11 | 22 | 26 | 10 | 20 | 10 | 28 | 11 | 36 | 21 | < 0 | 15
O=C(NCCc1ccccc1)c1cc(Br)c(Br)[nH]1 | 53 | 19 | 1 | 22 | 62 | 46 | < 0 | 7 | 70 | 58 | < 0 | 19
O=C(NCCCn1cccn1)c1ccc[nH]1 | 8 | 14 | 9 | < 0 | 1 | 4 | 7 | 1 | 7 | 10 | 9 | 19
O=C(NCCc1ccc2ccccc2c1)c1ccc[nH]1 | 16 | 23 | 3 | 8 | < 0 | 19 | 20 | 8 | 23 | 13 | < 1 | 20
O=C(NCCc1c[nH]cn1)c1cc(Br)c(Br)[nH]1 | 18 | 35 | 12 | 11 | 13 | 11 | < 0 | 2 | 23 | 37 | 5 | 20
Cc1nccn1CCCNC(=O)c1ccc[nH]1 | < 0 | 3 | 7 | < 0 | < 0 | 5 | 5 | < 0 | 8 | 1 | 3 | 4
O=C(NCc1ccc(Cl)cc1)c1ccc[nH]1 | 10 | < 0 | 4 | < 0 | < 0 | 10 | < 0 | < 0 | 10 | 2 | 4 | 1
O=C(NCC(c1ccccc1)c1ccccc1)c1ccc[nH]1 | 15 | 11 | < 0 | 53 | < 0 | 29 | 8 | 30 | 52 | 27 | 14 | 32
O=C(NCCc1c[nH]cn1)c1ccc[nH]1 | 0 | 0 | 1 | < 0 | < 0 | 11 | 5 | 3 | 1 | 11 | 6 | 7
COc1ccc(CNC(=O)c2ccc[nH]2)cc1 | < 0 | 2 | 10 | < 0 | < 0 | 3 | 8 | < 0 | 5 | 6 | < 0 | 6
O=C(NCCCCc1ccccc1)c1ccc[nH]1 | 6 | 11 | < 0 | 8 | < 0 | 16 | 10 | 12 | 23 | 13 | < 0 | 15
O=C(NCCCc1ccccc1)c1cc(Br)c(Br)[nH]1 | 45 | 25 | < 0 | 8 | < 0 | 41 | < 0 | 5 | 63 | 48 | < 0 | 21
COc1ccc(CNC(=O)c2cc(Br)c(Br)[nH]2)cc1 | 23 | 13 | < 0 | 4 | < 0 | 14 | < 0 | 12 | 30 | 48 | < 0 | 14

Reference: ChEMBL document CHEMBL3112444, “Synthesis and anticancer activity of focused compound libraries from the natural product lead, oroidin” (2014)
